According to ChEMBL document CHEMBL1147405, “New bicyclam-GalCer analogue conjugates: synthesis and in vitro anti-HIV activity” (Bioorg Med Chem Lett, 2004):

Key:
PBMC [1] = assay: Effective concentration of compound against HIV-1 89.6 strain in PBMC cells; assay type: functional, cell-based; details: Homo sapiens
Procedure, shortened: (§1)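 PBMC infected with dual-tropic HIV-1 89.6. Virus growth measured by reverse transcriptase activity. EC50 is the concentration protecting 50% of infected cells. Relative potency is expressed against AMD3100.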

CEM-SS [2] = assay: Effective concentration of compound against HIV-1 LAI strain in CEM-SS cells; assay type: functional, cell-based; details: Homo sapiens
Procedure, shortened: (§2)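 CEM-SS cells infected with HIV-1 LAI. Virus replication followed by reverse transcriptase activity measurement. EC50 is the concentration inhibiting 50% of virus replication. Relative potency is the ratio to AMD3100.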

PBMC [3] = assay: Potency of compound against HIV-1 89.6 strain in PBMC cells relative to AMD3100; assay type: functional, Homo sapiens; procedure, shortened: as §1
[4] = (§3) Concentration of compound causing 50% death of uninfected cells; assay type: ADME, cell-based; details: human
Procedure, shortened: (§4)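 Uninfected cells of each line (CEM-SS, MT4 or PBMC) exposed to compound; CC50 taken as the concentration causing 50% death of uninfected cells.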

MT4 [5] = assay: Potency of compound against HIV-1 IIIB strain in MT-4 cells relative to AMD3100; assay type: functional, Homo sapiens
Procedure, shortened: (§5)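 MT4 cells infected with HIV-1 IIIB. Virus-induced cytopathogenic effect scored. EC50 is the concentration protecting 50% of infected cells against cytopathogenicity. Relative potency is expressed against AMD3100.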

[6] = as §3; assay type: cell-based; details: human, CEM-SS cells (uninfected); procedure, shortened: as §4
GHOST CCR5 = assay: Inhibitory concentration of compound against HIV-1 Ba1 strain in GHOST CCR5 cell line; assay type: functional, cell-based; details: Homo sapiens
Procedure, shortened: (§6)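 GHOST osteosarcoma cells express CD4, CXCR4 or CCR5 plus an HIV-2 LTR-GFP reporter, grown in Dulbecco medium with 10% FCS. Seeded at 2.5 10⁵ per well; 24 h later pretreated with compound for 1 h at 37 °C. Infected with HIV-1 Lai (CXCR4) or Bal (CCR5), 2 h adsorption, washed, cultured 48 h with drug. GFP+ cells counted by flow cytometry; IC50 from median-effect plot.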

MT4 [7] = assay: Effective concentration of compound against HIV-1 IIIB strain in MT-4 cells; assay type: functional, cell-based; details: Homo sapiens; procedure, shortened: as §5
GHOST CXCR4 [8] = assay: Potency of compound against HIV-1 LAI strain in GHOST CXCR4 cell line relative to AMD3100; assay type: functional, Homo sapiens; procedure, shortened: as §6
GHOST CXCR4 [9] = assay: Inhibitory concentration of compound against HIV-1 LAI strain in GHOST CXCR4 cell line; assay type: functional, cell-based; details: Homo sapiens; procedure, shortened: as §6
CEM-SS [10] = assay: Potency of compound against HIV-1 LAI strain in CEM-SS cells relative to AMD3100; assay type: functional, Homo sapiens; procedure, shortened: as §2

EC50 (CEM-SS [2]) [nM]	IC50 (GHOST CCR5) [nM]	IC50 (GHOST CXCR4 [9]) [nM]	Compound	EC50 (PBMC [1]) [nM]	Relative potency (PBMC [3])	CC50 ([4]; MT4 cells (uninfected)) [nM]	CC50 ([4]; PBMC (uninfected)) [nM]	Relative potency (MT4 [5])	CC50 [6] [nM]	EC50 (MT4 [7]) [nM]	Relative potency (GHOST CXCR4 [8])	Relative potency (CEM-SS [10])
910	> 50000	7.1	CCOC(=O)CCCCN1CCCN(Cc2ccc(CN3CCCNCCNCCCNCC3)cc2)CCNCCCNCC1	25	~7	> 100000	> 100000	~10	> 100000	690	~7	~7
5200	> 50000	86	CCCCCCCCCCCCCC(=O)N[C@@H](CCCCNC(=O)CCCCN1CCCN(Cc2ccc(CN3CCCNCCNCCCNCC3)cc2)CCNCCCNCC1)C(=O)N[C@@H](CO[C@@H]1O[C@@H](CO)[C@H](O)[C@H](O)[C@@H]1O)C(=O)O	470	~125	> 50000	> 28000	~45	> 50000	2800	~90	~40
6000	> 10000	21	CCCCCCCCCCCCCC(=O)N[C@@H](CCCCNC(=O)CCCCN1CCCNCCN(Cc2ccc(CN3CCCNCCNCCCNCC3)cc2)CCCNCC1)C(=O)N[C@@H](CO[C@@H]1O[C@@H](CO)[C@H](O)[C@H](O)[C@@H]1O)C(=O)O	250	~65	> 100000	> 10000	~45	> 100000	2900	~20	~50
10000			CCCCCCCCCCCCCC(=O)N[C@@H](CO[C@@H]1O[C@@H](CO)[C@H](O)[C@H](O)[C@@H]1O)C(=O)O			> 100000			> 100000	> 100000		
127	> 5000	0.95	c1cc(CN2CCCNCCNCCCNCC2)ccc1CN1CCCNCCNCCCNCC1 [PLERIXAFOR]	3.8		> 10000	> 10000		> 10000	65		

Compound	EC50 (CEM-SS [2]) [nM]	IC50 (GHOST CCR5) [nM]	IC50 (GHOST CXCR4 [9]) [nM]	EC50 (PBMC [1]) [nM]	Relative potency (PBMC [3])	CC50 ([4]; MT4 cells (uninfected)) [nM]	CC50 ([4]; PBMC (uninfected)) [nM]	Relative potency (MT4 [5])	CC50 [6] [nM]	EC50 (MT4 [7]) [nM]	Relative potency (GHOST CXCR4 [8])	Relative potency (CEM-SS [10])
Cc1cn([C@H]2C[C@H](N=[N+]=[N-])[C@@H](CO)O2)c(=O)[nH]c1=O [ZIDOVUDINE]	6.3			24						9.9		
